Many of the other results were omitted from the sample, so hits are more common in it than they were.
Lung fibro prol – antiproliferative effect on LL 47 fibroblasts – human, LL 47 cells, CellTiter-Glo luminescence, primary screen | LL 47 human lung fibroblast viability, ATP luminescence; hits give low values | viability, % at 10 µM | hit rate 1.1% among 85,000;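 active means viability at or below 50% in the single dose screen; inactive means viability above 50%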;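 further: compound exposure lasted 72 h before the ATP readout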
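Material: Human LL 47 lung fibroblast cells | Input: 1,150 cells/well | Buffer or medium: IMEM plus 15% FBS | Compound dosing: 0.1% DMSO in all compound wells | Times: Overnight cell rest, 72 h compound treatment at 37 °C | Signal: CellTiter-Glo luminescence measuring cellular ATP | Measure: % viability versus median cells-only luminescence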
Candida biofilm – clotrimazole potentiators killing Candida biofilms, primary screen, with clotrimazole, Alamar Blue. C. albicans biofilm + clotrimazole. inhibition, % at 6 µM. hit rate 0.14% among 85,000. AID 834, 2007;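 active means inhibition above 20%; inactive means inhibition below 20%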;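 further: preformed 24 hr biofilms exposed to compound for 48 hr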
H69AR inhibit – proliferation blockers of H69AR lung cancer cells, primary screen, cell-based, human, 86K library; H69AR lung tumor viability, ATP luminescence, 72 h; hits give low values; hit rate 6% among 85,000; viability, % at 10 µM;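 active means viability at or below 40%; inactive means viability above 40%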;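 further: multidrug resistant small cell line overexpressing MRP-1 efflux transporter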
HCT116 bCat-KO – primary screen for growth suppressors in beta-catenin knockout HCT116 cells (colon tumor, human) | viability, % at 10 µM | hit rate 1.5% among 140,000 | HCT116 beta-catenin knockout viability, CellTiter-Glo, 60 h; hits give low values | AID 818, 2007;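 active means viability at or under a set limit, the compound median less 4 SD, cut at about 6% in these data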
PTEN del growth – growth suppression of PTEN-null HCT116, primary screen, cell-based, CellTiter-Glo. HCT116 PTEN-null viability, 60 h; hits give low values. viability, % at 10 µM. hit rate 1.2% among 140,000;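 active means viability at or below a set limit, 4 SD under the median of all tested compounds, cut at about 3.7% in these data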;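 further: PTEN knockout HCT116 line with beta catenin targeted HCT116 as companion control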
HUVEC inhibit – inhibitors of HUVEC proliferation, primary screen, cell-based, 384-well; CellTiter-Glo luminescence, 72 h; hits give low values; viability, % at 10 µM (by protocol); hit rate 1.1% among 86,000;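 active means viability at or below 30%; inactive means viability above 30%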
Numbers stand for hits; . = inactive; / = not tested or not shown.

SMILES | Lung fibro prol | Candida biofilm | H69AR inhibit | HCT116 bCat-KO | PTEN del growth | HUVEC inhibit
O=C(Nc1ccncc1)c1c(O)c2ccccc2n(Cc2ccccc2)c1=O | . | . | 17 | / | / | .
O=P(C(c1c[nH]c2ccccc12)N1CCOCC1)(N1CCOCC1)N1CCOCC1 (stereo unspecified) | . | . | . | . | . | .
O=C1CC(N2CCC(n3c(=O)[nH]c4ccccc43)CC2)C(=O)N1c1ccc(F)cc1 (stereo unspecified) | . | . | . | . | . | .
CSCc1nnc2n1-c1ccc(Cl)cc1C(c1ccccc1)=NC2 | / | / | / | . | . | /
Cc1ccc2c(c1)N(N=O)CCC2 | / | / | / | . | . | /
Cc1c(C(=O)N2CCC3(CC2)OCCO3)sc2ncnc(N3CCN(c4ccccn4)CC3)c12 | . | . | . | . | . | .
CN1CCC(N(C)c2ncnc3ccc(Br)cc23)CC1 | . | . | . | . | . | .
c1cc2n(c1)-c1c(ccc3c1OCO3)CNC2c1ccc2c(c1)OCO2 (stereo unspecified) | / | / | / | . | . | /
Nc1c(C(=O)NCc2ccco2)c2nc3ccccc3nc2n1CCN1CCCCC1 | . | . | 1.2 | . | . | 19
CCN(CC)S(=O)(=O)c1ccc(N=Cc2c(O)n(-c3ccccc3)c(=O)[nH]c2=O)cc1 | . | / | . | . | . | .
COC(=O)CC1=C(C(=O)OC)C2(C(=O)Nc3c(C)cccc32)C(C#N)=C(N)O1 (stereo unspecified) | . | . | . | . | . | .
CCCCCCn1c(=O)c(C(=O)Nc2ccncc2)c(O)c2ccccc21 | . | . | 12 | / | / | .
CN1C[C@H](CNC(=O)OCc2ccccc2)C[C@@H]2c3cccc4c3c(cn4C)C[C@H]21 | . | . | 1.7 | . | . | 3.9
CC/C(=N\N1CCCCCC1)c1c(O)n(-c2ccc(C)cc2)c(=O)[nH]c1=O | / | / | / | . | . | /
O=C1C2CCCC1C(N1CCCC1)CC2 (stereo unspecified) | / | / | / | . | . | /
C#CCN1C(=O)C2(C(C#N)=C(N)OC(C)=C2C(=O)OCc2ccccc2)c2ccccc21 (stereo unspecified) | / | . | 30 | . | . | .
CCCCn1c(=O)c(C(=O)NCc2ccncc2)c(O)c2ccccc21 | . | . | . | . | . | .
CC(C)c1oc(=O)cc2c1[C@@H](O)[C@H]1OC(=O)[C@@]3(C)C[C@@H](O)[C@@H](O)[C@@]2(C)C13 (stereo partly specified) | / | / | / | . | . | /
CCCCCCn1c(O)c(C=NC2CCCCC2N)c(=O)[nH]c1=O (stereo unspecified) | . | . | 29 | . | . | 5.0
CCN(CC)c1ccc(N=Cc2c(O)n(CCc3ccc(OC)c(OC)c3)c(=O)[nH]c2=O)cc1 | / | / | / | 2.7 | . | /
COC(=O)C1CN(C#N)N(c2ccc(Cl)cc2)C12c1ccccc1-c1ccccc12 (stereo unspecified) | 2.1 | . | 2.3 | 1.2 | 1.0 | 2.4
O=c1[nH]c(=O)n(CCc2ccccc2)c(O)c1C=NCc1ccc2c(c1)OCO2 | . | . | 35 | . | . | .
OC1(c2ccccc2F)CC2CCC(C1)N2CCN1CCOCC1 (stereo unspecified) | . | / | . | . | . | .
CCN(CC)c1ccc(N=Cc2c(O)n(-c3cc(OC)ccc3OC)c(=O)[nH]c2=O)cc1 | . | . | . | 3.0 | . | .
CCC(=NCc1ccco1)c1c(O)n(C2CCCCC2)c(=O)[nH]c1=O | . | . | 32 | . | . | .
SMILES | Lung fibro prol | Candida biofilm | H69AR inhibit | HCT116 bCat-KO | PTEN del growth | HUVEC inhibit
Nc1c2c(nc3sc4c(c13)CCCC4)CCCCC2 | / | / | / | 4.1 | . | /
CCCCn1c(=O)c(C(=O)Nc2ccccc2S(N)(=O)=O)c(O)c2ccccc21 | . | . | 23 | . | . | .
CCN(CC)CCCN=Cc1c(O)n(CCc2ccc(OC)c(OC)c2)c(=O)[nH]c1=O | . | . | . | . | . | .
OC1(CN2CCOCC2)C2CC3CC(C2)CC1C3 (stereo unspecified) | . | . | . | . | . | .
CC(O)(CS(=O)(=O)c1cccc(C(F)(F)F)c1)C(=O)Nc1ccc(C(F)(F)F)cc1 (stereo unspecified) | / | / | / | . | . | /
CCCNC(=O)c1c(N)n(Cc2ccco2)c2nc3ccccc3nc12 | . | . | 26 | . | . | .
O=c1[nH]c2ccccc2n1C1CCN(CCCC(c2ccc(F)cc2)c2ccc(F)cc2)CC1 | . | . | 1.7 | 1.4 | 1.1 | 2.7
O=C1NC(=O)C(=Cc2cn(CCOc3ccc4c(c3)OCO4)c3ccccc23)C(=O)N1 | 48 | . | . | . | . | .
CCCC/C(=N\O)c1c[nH]c2ccccc12 | . | . | . | . | . | .
CC(C)CNC(=O)c1c(N)n(Cc2ccco2)c2nc3ccccc3nc12 | . | . | 34 | . | . | .
Nc1c(C(=O)OCC2CCCO2)c2nc3ccccc3nc2n1Cc1cccs1 (stereo unspecified) | . | . | 39 | . | . | .
c1ccc(Cn2ccnc2)cc1 | . | . | . | . | . | .
COc1ccc(-c2nc3ccccc3n2OC(=O)N(C)C)cc1 | . | . | . | . | . | .
CC(Cc1ccccc1)[n+]1cc(/N=C(\[O-])N(C)C)on1 (stereo unspecified) | . | . | . | . | . | .
CCOC(=O)c1c(-c2ccc(OC)cc2)oc2ccc(OC(=O)N(C)C)cc12 | . | . | 33 | . | . | .
O=C(Nc1cccnc1)c1c(O)c2c(n(Cc3ccccc3)c1=O)CCCC2 | . | . | . | . | . | .
Cc1[nH]c2c(C(F)(F)F)cccc2c1CCN | . | . | 18 | . | . | .
CCCCCCCC(=O)NC(Oc1ccccc1[N+](=O)[O-])C(Cl)(Cl)Cl (stereo unspecified) | . | . | . | . | . | .
Clc1ccc(COC(Cn2ccnc2)c2ccc(Cl)cc2Cl)cc1 (stereo unspecified) | . | . | 26 | . | . | 9.2
CN(C)C(=O)On1c(-c2ccccc2)nc2ccc(Cl)cc21 | . | . | 38 | . | . | .
CC1(C)C[C@H]2C=C(C=O)[C@]3(C=O)C[C@]3(C)[C@H]2C1 | / | / | / | 2.0 | 1.8 | /
Cc1ccc(-c2nc(N(C)C3CCN(C)CC3)c3ccccc3n2)cc1 | 38 | . | 2.7 | 1.4 | 1.4 | 4.3
CC(C)(C)N1Cc2ccccc2C1=N | / | / | / | . | . | /
O=C(C1CCN(S(=O)(=O)c2ccccc2)CC1)N1CCC2(CC1)OCCO2 | . | . | . | . | . | .
Clc1ccc(CSC(Cn2ccnc2)c2ccc(Cl)cc2Cl)cc1 (stereo unspecified) | . | . | 9.2 | . | . | .
CC(C)OCCCNC(=O)c1c(N)n(Cc2cccs2)c2nc3ccccc3nc12 | . | . | . | . | . | .
O=C(c1ccc2c(c1)ncn2C1CCCCC1)N1CCC2(CC1)OCCO2 | . | . | 17 | . | . | .
Cc1nc2c(=O)n(C)c(=O)nc-2n(C)n1 | 2.5 | . | 2.6 | 1.5 | 1.5 | 5.6
COc1ccc(C2NCc3ccc4c(c3-n3cccc32)OCO4)cc1O (stereo unspecified) | . | . | 29 | . | . | .
